The list is not random: actives were taken first. Their share in the collection is about 3.3%.
ABHD4 inh: inhibits mouse alpha/beta hydrolase domain 4; Q8VD66; purified mABHD4, FP-Rh probe fluorescence polarization; inhibition, % at 8.92 µM; hit rate 0.54% among 370,000; AID 720543;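 active means inhibition exceeding the mean over every tested compound plus 3 SD, cut at about 30% in these data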;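 further: 0% = plate median of compound wells and 100% = S159A mutant with DMSO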
Target sequence (Q8VD66 whole entry, looked up, the tested form may be a part): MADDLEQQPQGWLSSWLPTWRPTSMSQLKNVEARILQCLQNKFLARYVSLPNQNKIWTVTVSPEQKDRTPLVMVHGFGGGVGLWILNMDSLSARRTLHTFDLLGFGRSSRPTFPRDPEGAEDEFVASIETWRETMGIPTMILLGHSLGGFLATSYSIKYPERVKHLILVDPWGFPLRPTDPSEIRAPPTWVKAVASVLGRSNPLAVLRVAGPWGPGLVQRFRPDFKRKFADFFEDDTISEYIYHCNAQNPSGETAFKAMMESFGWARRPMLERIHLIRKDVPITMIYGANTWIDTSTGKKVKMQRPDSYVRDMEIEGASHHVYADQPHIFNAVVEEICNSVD
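Doses – 8.92 µM, single dose · Material – wild-type mouse ABHD4 protein · Replication – single well per compound (singlicate) · Measure – percent inhibition of probe binding, normalized to plate controls · Schedule – 45 min compound pre-incubation plus 60 min probe step, 25 °C · Detection – fluorescence polarization with parallel and perpendicular emission, 525/598 nm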
SIAE primary: blocks human sialic acid acetylesterase. Q9HAT2. SIAE FP-Rh probe binding, fluorescence polarization. inhibition, % at 9.66 µM. hit rate 0.69% among 370,000;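 active means inhibition above a cutoff: mean of compounds within the control limits plus 3 SD of those, cut at about 17% in these data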;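 further: 0% = plate median of compound wells and 100% = probe without SIAE protein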
HTRA1 inh: inhibitors of human serine peptidase HTRA1. Q92743. recombinant HTRA1, FP-rhodamine activity-based probe, fluorescence polarization. inhibition, % at 5.96 µM. hit rate 0.5% among 340,000. AID 504803; in the data active means inhibition above about 36%;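 further: 0% = enzyme with DMSO and 100% = wells lacking enzyme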
PRMT1 inh: inhibitors of human PRMT1; Q99873; recombinant PRMT1, activity-based probe fluorescence polarization; inhibition, % at 2.79 µM; hit rate 1.3% among 370,000;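 active means inhibition above about 21% made by adding two undisclosed values, limit read from the data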
rCAG RNA binder: molecules binding r(CAG) RNA repeats. inhibition, % at 3 µM. hit rate 1.3% among 370,000. AID 651821. r(CAG) RNA repeat, TO-PRO-1 dye displacement fluorescence;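 active means inhibition above the plate cutoff, the mean of all test compounds on that plate plus 3 SD, cut at about 35% in these data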;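 further: 0% = DMSO alone and 100% = 100 µM mitoxantrone as full dye displacement; higher means more dye released from RNA so lower well fluorescence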
PRMT1 confirm: confirmation of human PRMT1 inhibitors; inhibition, % at 2.79 µM; AID 687036; recombinant His-PRMT1, activity-based probe fluorescence polarization; hit rate 42% among 3,300; shares compounds with PRMT1 inh;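 active means mean inhibition across replicates above the hit cutoff derived for the earlier primary screen, cut at about 22% in these data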
Active calls of the source: *.

Screening O=C1C2C3C=CC(CNS(=O)(=O)c4ccccc4[N+](=O)[O-])(O3)C2C(=O)N1c1ccccc1 (stereo not drawn) returned ABHD4 inh -4, SIAE primary 1, HTRA1 inh 2, PRMT1 inh 76*, rCAG RNA binder 3 and PRMT1 confirm 42*.
For O=C(Nc1ccccc1)Nc1cc(S(=O)(=O)N2CCOCC2)ccc1N1CCCC1 the results were ABHD4 inh 1, SIAE primary -3, HTRA1 inh -6, PRMT1 inh 29*, rCAG RNA binder 6 and PRMT1 confirm 1.
NC(=O)/C=C/C(=O)Nc1ccc(Cl)cc1 was read as ABHD4 inh -4, SIAE primary -1, HTRA1 inh 3, PRMT1 inh 87*, rCAG RNA binder -3 and PRMT1 confirm 32*.
Screening CN1/C(=C\C(=O)c2cccs2)Sc2ccccc21 returned ABHD4 inh 8, SIAE primary 2, HTRA1 inh -5, PRMT1 inh 42*, rCAG RNA binder 2 and PRMT1 confirm 5.
`O=C(NC1CCCCN(Cc2ccc(Cl)cc2)C1=O)c1cccc(C(F)(F)F)c1` (stereo not drawn) gave ABHD4 inh -12, SIAE primary -2, PRMT1 inh 4 and rCAG RNA binder 4.
COc1cc(OC)cc(C(=O)Nc2ccc(S(=O)(=O)Nc3ccccn3)cc2)c1 was read as ABHD4 inh 2, SIAE primary -7, HTRA1 inh 8, PRMT1 inh 1 and rCAG RNA binder 7.
Screening O=C(CNC(=O)c1cccs1)NCC(=O)OCC(=O)c1ccc([N+](=O)[O-])cc1 returned ABHD4 inh 7, SIAE primary -3, HTRA1 inh 6, PRMT1 inh 70*, rCAG RNA binder 1 and PRMT1 confirm 41*.
For OCCN1CCN(C(=S)c2ccc(Cl)c(Cl)c2)CC1 the results were ABHD4 inh 11, SIAE primary -1, HTRA1 inh 13, PRMT1 inh 78*, rCAG RNA binder 0 and PRMT1 confirm 78*.
`O=c1[nH]c2c(s1)C(c1ccco1)C1C3CCC(C3)C1S2` (stereo not drawn) gave ABHD4 inh 15, SIAE primary 10, HTRA1 inh -10, PRMT1 inh 39*, rCAG RNA binder 28 and PRMT1 confirm 20.
For CCOC(=O)c1cc(CC)sc1N1C(=O)CC(Sc2ccccc2C(=O)O)C1=O (stereo not drawn) the results were ABHD4 inh 8, SIAE primary 5, HTRA1 inh -47, PRMT1 inh 54*, rCAG RNA binder 17 and PRMT1 confirm 56*.
Screening COc1ccc(N2CCN(C(=O)COC(=O)CCOc3ccc(C)cc3)CC2)cc1 returned ABHD4 inh -2, SIAE primary 4, HTRA1 inh 2, PRMT1 inh -3 and rCAG RNA binder -5.
`O=C(Cc1cccs1)N/N=C/C=C\c1ccco1` gave ABHD4 inh 21, SIAE primary 6, HTRA1 inh 14, PRMT1 inh 11 and rCAG RNA binder 14.
Screening Cc1cc(O)cc2c1C(=O)/C(=C/c1ccco1)O2 returned ABHD4 inh 9, SIAE primary -9, HTRA1 inh 1, PRMT1 inh 28*, rCAG RNA binder 8 and PRMT1 confirm 19.
CS(=O)(=O)c1cc([N+](=O)[O-])c(Sc2nc3ccccc3[nH]2)c([N+](=O)[O-])c1 was read as ABHD4 inh 12, SIAE primary 3, HTRA1 inh -2, PRMT1 inh 56*, rCAG RNA binder 7 and PRMT1 confirm 70*.
Screening Cc1cccc(-c2cccc3c4c([nH]c23)[C@@H]2C[C@H](N(C)C(=S)NCCc3ccccc3)[C@H]([C@H](C)O)CN2CC4)c1 returned ABHD4 inh -3, SIAE primary -9, PRMT1 inh 3 and rCAG RNA binder 8.
For CCCCn1c(N)c(N(CCC(C)C)C(=O)CSc2nc3ccccc3n2C)c(=O)[nH]c1=O the results were ABHD4 inh 3, SIAE primary -4, HTRA1 inh -4, PRMT1 inh 27*, rCAG RNA binder 0 and PRMT1 confirm 19.
Cc1ccc(N=c2ssnc2Cl)cc1 was read as ABHD4 inh 7, SIAE primary 2, HTRA1 inh 11, PRMT1 inh 70*, rCAG RNA binder -2 and PRMT1 confirm 89*.
For C=CCSc1nc2c(cnn2-c2ccccc2)c(=O)n1N the results were ABHD4 inh -4, SIAE primary 0, PRMT1 inh -4 and rCAG RNA binder -5.
CC(C)(C)NC(=O)C(c1ccc(C(F)(F)F)cc1)n1c(=O)c(-c2ccco2)nc2ccccc21 (stereo not drawn) was read as ABHD4 inh -11, SIAE primary -8, PRMT1 inh 21 and rCAG RNA binder 27.
Screening CC(C)[C@H]1/C(=C/C2CC2)N2C(=O)C[C@@H](c3ccccc3)N=C2N1Cc1ccc2c(c1)OCO2 returned ABHD4 inh -3, SIAE primary -2, PRMT1 inh -1 and rCAG RNA binder 6.
`CC(C)(C)c1cc(C(=O)NCc2cc(F)cc3c2OCOC3)n(Cc2ccccc2)n1` gave ABHD4 inh -11, SIAE primary 3, HTRA1 inh -15, PRMT1 inh -3 and rCAG RNA binder -5.
For CCOC(=O)C1=C(C)NC(=S)NC1c1ccc(-c2ccc(Cl)cc2)o1 (stereo not drawn) the results were ABHD4 inh -12, SIAE primary 2, HTRA1 inh -22, PRMT1 inh 42*, rCAG RNA binder 7 and PRMT1 confirm 5.
Screening COc1ccc(-c2nnn3c2Cn2c4ccccc4c(=O)n2[C@@H](C(C)C)C3)cc1 returned ABHD4 inh -6, SIAE primary 4, PRMT1 inh -5 and rCAG RNA binder 5.
Screening Cc1[nH]c2ccccc2c1/C=N/NC(=O)c1cccc([N+](=O)[O-])c1 returned ABHD4 inh 10, SIAE primary 8, PRMT1 inh 2 and rCAG RNA binder 6.
Oc1ccc(CNc2ccccc2Br)c2cccnc12 was read as ABHD4 inh 8, SIAE primary 6, PRMT1 inh 32* and PRMT1 confirm 19.
For CCN(CC)CCNc1nc(-c2ccc(OC)cc2)c(-c2ccc(OC)cc2)s1 the results were ABHD4 inh 4, SIAE primary -2, HTRA1 inh 15, PRMT1 inh -3 and rCAG RNA binder 0.
Screening Cc1nc2sc(C(c3ccco3)N3CCc4ccccc4C3)c(O)n2n1 (stereo not drawn) returned ABHD4 inh 22, SIAE primary -1, HTRA1 inh 1, PRMT1 inh 45*, rCAG RNA binder 17 and PRMT1 confirm 15.
Screening Cc1cc(C)c(S(=O)(=O)NCC23C=CC(O2)C2C(=O)N(c4ccccc4)C(=O)C23)c(C)c1 (stereo not drawn) returned ABHD4 inh 5, SIAE primary -4, HTRA1 inh -6, PRMT1 inh 54*, rCAG RNA binder -4 and PRMT1 confirm 4.
Cc1ccc(-c2cc(C(=O)N(C)CC(=O)Nc3ccccc3Br)c3ccccc3n2)o1 was read as ABHD4 inh 3, SIAE primary 1, HTRA1 inh -26, PRMT1 inh 30*, rCAG RNA binder 5 and PRMT1 confirm 39*.

Screening data from PubChem.
